From ChEMBL document CHEMBL3576819, “Design, synthesis, biological evaluation and molecular docking studies of phenylpropanoid derivatives as potent anti-hepatitis B virus agents” (Eur J Med Chem, 2015)

Columns and labels:
Hepatitis B virus [1] = test: Antiviral activity against Hepatitis B virus infected in human HepG2.2.15 cells assessed as inhibition of HBeAg secretion at 37.5 uM after 9 days by ELISA; format: functional; settings: HepG2 2.2.15, 216 h
Summary of the method: (§1)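 HepG2.2.15 cells (MEM, 10% FBS, 380 µg/ml G418) seeded at 1×10^5 cells/ml, held 24 h at 37 °C, then treated with various drug concentrations; medium with drug renewed every 3 d for up to 9 d. Culture medium sampled on days 3, 6 and 9, stored at -20 °C, and assayed for secreted antigen. Lamivudine as positive control; IC50 = 50% inhibition of secretion; means of at least two experiments.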

Hepatitis B virus [2] = test: Antiviral activity against Hepatitis B virus infected in human HepG2.2.15 cells assessed as inhibition of HBsAg secretion at 150 uM after 3 days by ELISA; format: functional; settings: HepG2 2.2.15, 72 h; summary of the method: as §1
Hepatitis B virus [3] = test: Antiviral activity against Hepatitis B virus infected in human HepG2.2.15 cells assessed as inhibition of HBsAg secretion at 75 uM after 6 days by ELISA; format: functional; settings: HepG2 2.2.15, 144 h; summary of the method: as §1
[4] = Cytotoxicity against human HepG2.2.15 cells assessed as cell death after 9 days by MTT assay; format: cell-based, HepG2 2.2.15
Summary of the method: (§2)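 HepG2.2.15 cells (MEM, 10% FBS, 380 µg/ml G418, 37 °C, 5% CO2) seeded at 1×10^5 cells/ml, cultured 24 h, then exposed to various drug concentrations; drug-containing medium renewed every 3 d. OD read at 450 nm after 9 days; percent cell death calculated; CC50 = concentration killing 50% of cells. Means of at least two experiments.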

Hepatitis B virus [5] = test: Antiviral activity against Hepatitis B virus infected in human HepG2.2.15 cells assessed as inhibition of HBsAg secretion at 37.5 uM after 6 days by ELISA; format: functional; settings: HepG2 2.2.15, 144 h; summary of the method: as §1
Hepatitis B virus [6] = test: Antiviral activity against Hepatitis B virus infected in human HepG2.2.15 cells assessed as inhibition of HBeAg secretion at 300 uM after 6 days by ELISA; format: functional; settings: HepG2 2.2.15, 144 h; summary of the method: as §1
Hepatitis B virus [7] = test: Antiviral activity against Hepatitis B virus infected in human HepG2.2.15 cells assessed as inhibition of HBsAg secretion at 300 uM after 3 days by ELISA; format: functional; settings: HepG2 2.2.15, 72 h; summary of the method: as §1
Hepatitis B virus [8] = test: Antiviral activity against Hepatitis B virus infected in human HepG2.2.15 cells assessed as inhibition of HBeAg secretion at 75 uM after 3 days by ELISA; format: functional; settings: HepG2 2.2.15, 72 h; summary of the method: as §1
Hepatitis B virus [9] = test: Antiviral activity against Hepatitis B virus infected in human HepG2.2.15 cells assessed as cell survival at 75 uM after 9 days (reference value: 100%); format: functional; settings: HepG2 2.2.15, 216 h; summary of the method: as §2
Hepatitis B virus [10] = test: Antiviral activity against Hepatitis B virus infected in human HepG2.2.15 cells assessed as inhibition of HBeAg secretion by ELISA; format: functional, organism-based; settings: HepG2 2.2.15; summary of the method: as §1
Hepatitis B virus [11] = test: Antiviral activity against Hepatitis B virus infected in human HepG2.2.15 cells assessed as inhibition of HBsAg secretion at 150 uM after 9 days by ELISA; format: functional; settings: HepG2 2.2.15, 216 h; summary of the method: as §1
Hepatitis B virus [12] = test: Antiviral activity against Hepatitis B virus infected in human HepG2.2.15 cells assessed as inhibition of HBsAg secretion at 75 uM after 9 days by ELISA; format: functional; settings: HepG2 2.2.15, 216 h; summary of the method: as §1
Hepatitis B virus [13] = test: Antiviral activity against Hepatitis B virus infected in human HepG2.2.15 cells assessed as cell survival at 150 uM after 9 days (reference value: 100%); format: functional; settings: HepG2 2.2.15, 216 h; summary of the method: as §2
Hepatitis B virus [14] = test: Antiviral activity against Hepatitis B virus infected in human HepG2.2.15 cells assessed as cell survival at 37.5 uM after 9 days (reference value: 100%); format: functional; settings: HepG2 2.2.15, 216 h; summary of the method: as §2
Hepatitis B virus [15] = test: Antiviral activity against Hepatitis B virus infected in human HepG2.2.15 cells assessed as inhibition of HBeAg secretion at 37.5 uM after 3 days by ELISA; format: functional; settings: HepG2 2.2.15, 72 h; summary of the method: as §1
Hepatitis B virus [16] = test: Antiviral activity against Hepatitis B virus infected in human HepG2.2.15 cells assessed as inhibition of HBeAg secretion at 75 uM after 6 days by ELISA; format: functional; settings: HepG2 2.2.15, 144 h; summary of the method: as §1
Hepatitis B virus [17] = test: Antiviral activity against Hepatitis B virus infected in human HepG2.2.15 cells assessed as inhibition of HBeAg secretion at 300 uM after 9 days by ELISA; format: functional; settings: HepG2 2.2.15, 216 h; summary of the method: as §1
Hepatitis B virus [18] = test: Antiviral activity against Hepatitis B virus infected in human HepG2.2.15 cells assessed as inhibition of HBeAg secretion at 75 uM after 9 days by ELISA; format: functional; settings: HepG2 2.2.15, 216 h; summary of the method: as §1
Hepatitis B virus [19] = test: Antiviral activity against Hepatitis B virus infected in human HepG2.2.15 cells assessed as inhibition of HBsAg secretion at 300 uM after 6 days by ELISA; format: functional; settings: HepG2 2.2.15, 144 h; summary of the method: as §1
Hepatitis B virus [20] = test: Antiviral activity against Hepatitis B virus infected in human HepG2.2.15 cells assessed as inhibition of HBsAg secretion at 300 uM after 9 days by ELISA; format: functional; settings: HepG2 2.2.15, 216 h; summary of the method: as §1
Hepatitis B virus [21] = test: Antiviral activity against Hepatitis B virus infected in human HepG2.2.15 cells assessed as inhibition of HBsAg secretion by ELISA; format: functional, organism-based; settings: HepG2 2.2.15; summary of the method: as §1
Hepatitis B virus [22] = test: Antiviral activity against Hepatitis B virus infected in human HepG2.2.15 cells assessed as inhibition of HBeAg secretion at 150 uM after 3 days by ELISA; format: functional; settings: HepG2 2.2.15, 72 h; summary of the method: as §1
Hepatitis B virus [23] = test: Antiviral activity against Hepatitis B virus infected in human HepG2.2.15 cells assessed as cell survival at 300 uM after 9 days (reference value: 100%); format: functional; settings: HepG2 2.2.15, 216 h; summary of the method: as §2
Hepatitis B virus [24] = test: Antiviral activity against Hepatitis B virus infected in human HepG2.2.15 cells assessed as inhibition of HBsAg secretion at 37.5 uM after 9 days by ELISA; format: functional; settings: HepG2 2.2.15, 216 h; summary of the method: as §1
Hepatitis B virus [25] = test: Antiviral activity against Hepatitis B virus infected in human HepG2.2.15 cells assessed as inhibition of HBeAg secretion at 300 uM after 3 days by ELISA; format: functional; settings: HepG2 2.2.15, 72 h; summary of the method: as §1
Hepatitis B virus [26] = test: Antiviral activity against Hepatitis B virus infected in human HepG2.2.15 cells assessed as inhibition of HBeAg secretion at 150 uM after 9 days by ELISA; format: functional; settings: HepG2 2.2.15, 216 h; summary of the method: as §1
Hepatitis B virus [27] = test: Antiviral activity against Hepatitis B virus infected in human HepG2.2.15 cells assessed as inhibition of HBsAg secretion at 37.5 uM after 3 days by ELISA; format: functional; settings: HepG2 2.2.15, 72 h; summary of the method: as §1
Hepatitis B virus [28] = test: Antiviral activity against Hepatitis B virus infected in human HepG2.2.15 cells assessed as inhibition of HBeAg secretion at 37.5 uM after 6 days by ELISA; format: functional; settings: HepG2 2.2.15, 144 h; summary of the method: as §1
Hepatitis B virus [29] = test: Antiviral activity against Hepatitis B virus infected in human HepG2.2.15 cells assessed as inhibition of HBeAg secretion at 150 uM after 6 days by ELISA; format: functional; settings: HepG2 2.2.15, 144 h; summary of the method: as §1
[30] = Selectivity index, ratio of CC50 for human HepG2.2.15 cells to IC50 for Hepatitis B virus infected in human HepG2.2.15 cells assessed as inhibition of HBsAg secretion; format: functional
Summary of the method: (§3)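 Selectivity index computed as CC50/IC50, with CC50 from cell death of HepG2.2.15 cells after 9 days of treatment (OD 450 nm) and IC50 from 50% inhibition of HBeAg or HBsAg secretion in the same cells; medium with drug renewed every 3 d.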

Hepatitis B virus [31] = test: Antiviral activity against Hepatitis B virus infected in human HepG2.2.15 cells assessed as inhibition of HBsAg secretion at 75 uM after 3 days by ELISA; format: functional; settings: HepG2 2.2.15, 72 h; summary of the method: as §1
[32] = Selectivity index, ratio of CC50 for human HepG2.2.15 cells to IC50 for Hepatitis B virus infected in human HepG2.2.15 cells assessed as inhibition of HBeAg secretion; format: functional; summary of the method: as §3
Hepatitis B virus [33] = test: Antiviral activity against Hepatitis B virus infected in human HepG2.2.15 cells assessed as inhibition of HBsAg secretion at 150 uM after 6 days by ELISA; format: functional; settings: HepG2 2.2.15, 144 h; summary of the method: as §1

Structure (SMILES)	inhibition at 37.5 µM (Hepatitis B virus [1]) [%]	inhibition at 150 µM (Hepatitis B virus [2]) [%]	inhibition at 75 µM (Hepatitis B virus [3]) [%]	CC50 at 216 h [4] [µM]	inhibition at 37.5 µM (Hepatitis B virus [5]) [%]	inhibition at 300 µM (Hepatitis B virus [6]) [%]	inhibition at 300 µM (Hepatitis B virus [7]) [%]	inhibition at 75 µM (Hepatitis B virus [8]) [%]	viability at 75 µM (Hepatitis B virus [9]) [%]	IC50 (Hepatitis B virus [10]) [µM]	inhibition at 150 µM (Hepatitis B virus [11]) [%]	inhibition at 75 µM (Hepatitis B virus [12]) [%]	viability at 150 µM (Hepatitis B virus [13]) [%]	viability at 37.5 µM (Hepatitis B virus [14]) [%]	inhibition at 37.5 µM (Hepatitis B virus [15]) [%]	inhibition at 75 µM (Hepatitis B virus [16]) [%]	inhibition at 300 µM (Hepatitis B virus [17]) [%]	inhibition at 75 µM (Hepatitis B virus [18]) [%]	inhibition at 300 µM (Hepatitis B virus [19]) [%]	inhibition at 300 µM (Hepatitis B virus [20]) [%]	further results
COc1cc(/C=C/C(=O)O/N=C/c2ccco2)cc(OC)c1OC	25.4	23.7	28.9	1050	15.2	42.6	36.7	13.2	127	190	47.1	36	93.2	133	5.59	25.8	58	35.6	50.1	60.8	IC50 (Hepatitis B virus [21]): 173 µM; inhibition at 150 µM (Hepatitis B virus [22]): 22.6%; viability at 300 µM (Hepatitis B virus [23]): 76.1%; inhibition at 37.5 µM (Hepatitis B virus [24]): 15.8%; inhibition at 300 µM (Hepatitis B virus [25]): 29.2%; inhibition at 150 µM (Hepatitis B virus [26]): 45.1%; inhibition at 37.5 µM (Hepatitis B virus [27]): 8.45%; inhibition at 37.5 µM (Hepatitis B virus [28]): 17.9%; inhibition at 150 µM (Hepatitis B virus [29]): 34.3%; Ratio CC50/IC50 [30]: 6.06; inhibition at 75 µM (Hepatitis B virus [31]): 16.2%; Ratio CC50/IC50 [32]: 5.54; inhibition at 150 µM (Hepatitis B virus [33]): 36.4%
O=C(/C=C/c1ccc2c(c1)OCO2)O/N=C/c1ccco1	30.3	42.9	54.6	480	31.5	71	57.9	24.8	85.5	81.8	70.5	59.5	73.8	94.4	16.9	45.8	86.7	47	79.5	85.4	IC50 (Hepatitis B virus [21]): 64.6 µM; inhibition at 150 µM (Hepatitis B virus [22]): 35.2%; viability at 300 µM (Hepatitis B virus [23]): 43%; inhibition at 37.5 µM (Hepatitis B virus [24]): 32.4%; inhibition at 300 µM (Hepatitis B virus [25]): 47.2%; inhibition at 150 µM (Hepatitis B virus [26]): 59.1%; inhibition at 37.5 µM (Hepatitis B virus [27]): 22.3%; inhibition at 37.5 µM (Hepatitis B virus [28]): 26%; inhibition at 150 µM (Hepatitis B virus [29]): 56.5%; Ratio CC50/IC50 [30]: 7.42; inhibition at 75 µM (Hepatitis B virus [31]): 31.2%; Ratio CC50/IC50 [32]: 5.86; inhibition at 150 µM (Hepatitis B virus [33]): 70.4%
